In test [1] the target is T1, Peroxisome proliferator-activated receptor delta (Homo sapiens) (UniProt Q03181).
T1 sequence (whole entry): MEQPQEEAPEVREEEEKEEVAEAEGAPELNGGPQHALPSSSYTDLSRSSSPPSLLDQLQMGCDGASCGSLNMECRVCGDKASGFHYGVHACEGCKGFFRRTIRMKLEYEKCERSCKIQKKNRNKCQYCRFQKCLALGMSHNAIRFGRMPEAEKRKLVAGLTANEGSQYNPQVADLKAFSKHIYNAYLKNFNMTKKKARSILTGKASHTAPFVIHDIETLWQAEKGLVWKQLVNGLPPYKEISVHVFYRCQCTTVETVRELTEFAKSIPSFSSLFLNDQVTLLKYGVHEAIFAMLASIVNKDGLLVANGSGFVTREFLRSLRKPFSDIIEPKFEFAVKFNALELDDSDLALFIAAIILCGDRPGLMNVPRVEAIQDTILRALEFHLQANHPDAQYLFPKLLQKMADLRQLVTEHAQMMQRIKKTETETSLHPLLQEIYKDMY
Put plainly: Transactivation of GAL4-fused PPARbeta ligand binding domain transfected in human HepG2 cells at 10 uM after 18 hrs by luciferase reporter gene assay. Type of test: cell-based.

Test [2] concerns the target T2, Peroxisome proliferator-activated receptor alpha (Homo sapiens) (UniProt Q07869).
T2 sequence (whole entry): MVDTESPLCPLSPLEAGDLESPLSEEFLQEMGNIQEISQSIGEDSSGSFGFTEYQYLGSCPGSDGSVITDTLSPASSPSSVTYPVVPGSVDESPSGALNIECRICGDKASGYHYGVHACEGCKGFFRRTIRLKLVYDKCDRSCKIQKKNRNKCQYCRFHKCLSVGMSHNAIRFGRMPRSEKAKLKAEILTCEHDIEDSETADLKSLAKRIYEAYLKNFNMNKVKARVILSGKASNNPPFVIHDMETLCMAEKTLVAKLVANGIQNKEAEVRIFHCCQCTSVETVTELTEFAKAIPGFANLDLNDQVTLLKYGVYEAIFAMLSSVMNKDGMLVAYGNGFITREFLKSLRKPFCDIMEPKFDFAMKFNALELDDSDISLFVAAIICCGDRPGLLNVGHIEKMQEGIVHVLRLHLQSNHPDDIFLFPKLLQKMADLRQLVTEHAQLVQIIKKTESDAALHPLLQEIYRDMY
Nature of the test: Transactivation of GAL4-fused PPARalpha ligand binding domain transfected in human HepG2 cells at 10 uM after 18 hrs by luciferase reporter gene assay. Type of test: cell-based. Background: A reporter such as luciferase makes a cellular process visible.

Test [3] deals with T3, Peroxisome proliferator-activated receptor gamma (Homo sapiens, UniProt P37231).
T3 sequence (P37231 whole entry): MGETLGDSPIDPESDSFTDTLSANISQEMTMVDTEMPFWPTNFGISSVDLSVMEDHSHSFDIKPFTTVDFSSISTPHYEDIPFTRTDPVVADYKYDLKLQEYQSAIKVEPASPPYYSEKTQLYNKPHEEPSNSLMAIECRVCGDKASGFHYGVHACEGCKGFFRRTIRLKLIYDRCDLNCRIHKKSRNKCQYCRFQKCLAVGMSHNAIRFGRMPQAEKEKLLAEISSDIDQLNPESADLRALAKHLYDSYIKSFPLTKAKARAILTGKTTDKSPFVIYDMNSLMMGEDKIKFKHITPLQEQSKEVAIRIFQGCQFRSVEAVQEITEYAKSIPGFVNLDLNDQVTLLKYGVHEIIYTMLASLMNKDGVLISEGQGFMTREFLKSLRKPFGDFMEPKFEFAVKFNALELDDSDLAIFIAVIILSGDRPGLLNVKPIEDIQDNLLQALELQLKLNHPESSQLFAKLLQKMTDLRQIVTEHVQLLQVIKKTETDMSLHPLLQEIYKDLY
Put plainly: (§1) Transactivation of GAL4-fused PPARgamma ligand binding domain transfected in human HepG2 cells by luciferase reporter gene assay. Type of test: cell-based. A digest of the protocol:
(§2)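 GAL4–PPARγ LBD luciferase transactivation in HepG2 cells; concentration–response at 1, 10 and 50 μM (rosiglitazone 10, 100, 500 nM); luciferase measured in cell extracts; relative EC50 estimated from curves; mean ± SE of three experiments.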

The target of test [4] is T4, Peroxisome proliferator-activated receptor gamma (Homo sapiens) (UniProt P37231).
T4 sequence (whole entry): T3 sequence (P37231 whole entry)
Described as §1. Type of test: cell-based. The gist of the method: as §2

In test [5] the target is T4, Peroxisome proliferator-activated receptor gamma (Homo sapiens). Nature of the test: Transactivation of PPARgamma in human THP1 cells assessed as decrease in LPS-induced IL6 mRNA expression at 10 uM preincubated for 3 hrs prior to LPS challenge measured after 18 hrs by RT-PCR analysis relative to untreated control. Type of test: cell-based. The following applies: THP-1. A digest of the protocol: (§3)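 Serum-starved THP-1 cells pretreated 3 h with 10 μM compound (rosiglitazone 100 nM reference), then LPS 1 μg/mL for 18 h; total RNA SYBR Green real-time PCR, GAPDH-normalized, expressed relative to untreated cells set to 1; triplicate, repeated twice.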

For test [6] the target is unchanged. Put plainly: Transactivation of PPARgamma in human HepG2 cells assessed as induction of CD36 mRNA expression at 10 uM after 18 hrs by RT-PCR analysis relative to untreated control. Type of test: cell-based. The gist of the method:
(§4)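 Serum-starved HepG2 cells (E-MEM, 10% FBS at maintenance, 37 °C) treated 18 h with 10 μM compound; total RNA by TRIzol, DNase I, random-primed RT; SYBR Green qPCR, 40 cycles; normalized to GAPDH, relative to untreated cells set to 1; triplicate, experiment repeated twice.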

The target is the same in test [7]. Put plainly: Transactivation of PPARgamma in human THP1 cells assessed as decrease in LPS-induced MCP1 mRNA expression at 10 uM preincubated for 3 hrs prior to LPS challenge measured after 18 hrs by RT-PCR analysis relative to untreated control. The class given is cell-based. To be noted: THP-1. The gist of the method: as §3
For test [8] the target is unchanged. Put plainly: Transactivation of PPARgamma in human HepG2 cells assessed as induction of PEPCK mRNA expression at 10 uM after 18 hrs by RT-PCR analysis relative to untreated control. Type of test: cell-based. The gist of the method:
as §4

Test [9] has the same target. Nature of the test: Transactivation of PPARgamma in human HepG2 cells assessed as induction of SCD1 mRNA expression at 10 uM after 18 hrs by RT-PCR analysis relative to untreated control. Type of test: cell-based. The gist of the method: as §4
Test [10] shares this target. Nature of the test: Transactivation of GAL4-fused PPARgamma ligand binding domain transfected in human HepG2 cells at 10 uM after 18 hrs by luciferase reporter gene assay. Type of test: cell-based.
Test [11] shares this target. Put plainly: Covalent binding affinity to N-terminal His6-tagged PPARgamma ligand binding domain (195 to 477 amino acid residues) at 20 uM after 60 to 180 mins by RP-LC-MS analysis. The gist of the method: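 PPARγ-LBD (1 μM) incubated with compound (20 μM) in PBS pH 7.5 at 37 °C for 60 and 180 min; aliquots analysed by RP-LC-MS on C4 column, 20–70% aqueous acetonitrile gradient with 0.05% TFA/1% formic acid over 25 min, spectra m/z 1500–3000.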

Test [12] shares this target. Put plainly: Covalent binding affinity to N-terminal His6-tagged PPARgamma ligand binding domain (195 to 477 amino acid residues) by MALDI-MS and MALDI-MS/MS method. A digest of the protocol: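 Protein–ligand adduct digested with trypsin (E:S 1:100, 1 h, 37 °C), desalted on C18 ZIP-TIP, analysed by MALDI-MS in reflectron positive mode with α-cyano-4-hydroxycinnamic acid matrix, m/z 700–5000; peptide numbering per full-length PPARγ.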

The target is the same in test [13]. Put plainly: Antagonist activity at GAL4-fused PPARgamma ligand binding domain transfected in human HepG2 cells assessed as decrease in rosiglitazone-induced transactivation at 50 uM after 18 hrs by luciferase reporter gene assay. Type of test: cell-based.

Calls of active or inactive are those of the source. The rule behind the calls is not given here.

For orientation: EC50 means the midpoint of the concentration-response curve. Read a low EC50 as higher potency in that assay.

For `CCC1=C[C@@](CC)(C/C(=C/[C@@H](O)CC)CC)OC1=O`, the result in test [1] and in test [2] was inactive.

Consider `CCC1=C[C@@](CC)(C[C@H](/C=C/[C@H](C)O)CC)O/C1=C\C(=O)OC`, for which the result in [1] and in [2] was inactive. In test [3], this compound gave an EC50 of 10 µM. Also, the Activity result in [4] was “Dose-dependent effect”. Besides, the result in test [5], in [6], in test [7], in test [8], in test [9] and in test [10] was Active.

Regarding `CCC1=C[C@@](CC)(C[C@@H](CC)CCC(C)=O)O/C1=C\C(=O)OC`, the result in test [11] and in [10] was inactive.

As for `CCC1=C[C@@](CC)(C[C@H](/C=C/C(C)=O)CC)OC1=O`, the result in [1], in test [2] and in test [8] was inactive. The response in test [3] was half-maximal at 2 µM (EC50). Further, the Activity entry in test [4] was “Dose-dependent effect”. For the same compound, the result in test [6], in test [11], in test [9] and in [10] was Active.

With `CCCC[C@H](CC)C[C@]1(CC)C=C(CC)C(=O)O1`, the outcome in [1] and in test [2] was inactive.

Take `CCC1=C[C@@](CC)(C/C(=C\[C@H](O)CC)CC)OC1=O`: the result in test [1] and in [2] was inactive.

With `CCC1=C[C@@](CC)(C/C(=C/[C@@H](O)CC)CC)O/C1=C\C(=O)OC`, the result in test [1] and in test [2] was inactive.

Take `CC[C@@H]1C[C@@]2(CC)O/C(=C\C(=O)OC)[C@@]3(CC)OO[C@H]([C@@H](C)O)[C@@H]1[C@@H]23`: the outcome in test [1] and in test [2] was inactive.

With `CCC1=C[C@@](CC)(C[C@H](/C=C/C(C)=O)CC)O/C1=C\C(=O)OC`, the result in test [1], in test [2] and in [6] was inactive. Moreover, the response in test [3] was half-maximal at 5 µM (EC50). In test [4], the Activity result is “Dose-dependent effect”. Further, the result in [12], in [11], in test [8], in test [9] and in [10] was Active.

For `CCC1=C[C@@](CC)(C[C@H](/C=C/[C@@H](C)O)CC)OC1=O`, the outcome in test [1] and in [2] was inactive.

For `CC/C=C/[C@H](CC)C[C@]1(CC)C=C(CC)/C(=C/C(=O)OC)O1`, the result in [1] and in test [2] was inactive. The outcome in test [13] was Active.

Turning to `CCC1=C[C@@](CC)(C[C@@H](CC)CCC(C)=O)OC1=O`, the result in test [11] and in [10] was inactive.

As for `CCC1=C[C@@](CC)(C/C(=C\[C@@H](O)CC)CC)OC1=O`, the result in test [1] and in [2] was inactive.

In the case of `CC/C=C/[C@H](CC)C[C@]1(CC)C=C(CC)C(=O)O1`, the result in test [1] and in test [2] was inactive.

In the case of `CCCC[C@H](CC)C[C@]1(CC)C=C(CC)/C(=C/C(=O)OC)O1`, the result in test [1] and in test [2] was inactive. The result in test [13] was Active.
